Measured values as given in ChEMBL document CHEMBL1151475, “Thiopurine drugs azathioprine and 6-mercaptopurine inhibit Mycobacterium paratuberculosis growth in vitro” (2008).

How the values were obtained:
Mycobacterium avium [1] = assay: Antituberculosis activity against Mycobacterium avium JTC48627 isolated from bison fecal sample assessed as minimum drug level required for inhibition by MGIT 960 susceptibility test; assay type: functional, Feces
Procedure, shortened: (§1)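 10^5 to 10^6 CFU from single-cell suspensions inoculated in duplicate into MGIT ParaTB medium with supplement and egg yolk. Drugs were at final 0.5–64.0 μg/ml, with 128.0 μg/ml added for some strains. Tubes were incubated at 37°C in MGIT 960. Inhibition is the lowest concentration giving a time to detection longer than a drug-free 1:100 inoculum control. Killing is no positive signal through 56 days.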

[2] = tested on: Mycobacterium avium subsp. paratuberculosis; assay: Antituberculosis activity against Mycobacterium paratuberculosis B238 isolated from bovine assessed as minimum drug level required for inhibition by MGIT 960 susceptibility test; assay type: functional; procedure, shortened: as §1
[3] = tested on: Mycobacterium avium subsp. paratuberculosis; assay: Antituberculosis activity against Mycobacterium paratuberculosis UCF-4 isolated from Crohn's disease patient assessed as minimum drug level required for killing after 56 days by MGIT 960 susceptibility test; assay type: functional; procedure, shortened: as §1
Mycobacterium avium [4] = assay: Antituberculosis activity against Mycobacterium avium EPA3 isolated from water assessed as minimum drug level required for killing within 15 days by MGIT 960 susceptibility test; assay type: functional
Mycobacterium avium [5] = assay: Antituberculosis activity against Mycobacterium avium ATCC 25291 isolated from chicken assessed as minimum drug level required for killing within 15 days by MGIT 960 susceptibility test; assay type: functional
Mycobacterium avium [6] = assay: Antituberculosis activity against Mycobacterium avium ATCC 25291 isolated from chicken assessed as minimum drug level required for inhibition by MGIT 960 susceptibility test; assay type: functional; procedure, shortened: as §1
[7] = tested on: Mycobacterium avium subsp. paratuberculosis; assay: Antituberculosis activity against Mycobacterium paratuberculosis JTC303 isolated from bovine assessed as minimum drug level required for killing after 56 days by MGIT 960 susceptibility test; assay type: functional; procedure, shortened: as §1
[8] = tested on: Mycobacterium avium subsp. paratuberculosis; assay: Antituberculosis activity against Mycobacterium paratuberculosis B244 isolated from bovine assessed as minimum drug level required for killing after 56 days by MGIT 960 susceptibility test; assay type: functional; procedure, shortened: as §1
Mycobacterium avium [9] = assay: Antituberculosis activity against Mycobacterium avium JTC981 isolated from bongo fecal sample assessed as minimum drug level required for inhibition by MGIT 960 susceptibility test; assay type: functional, Feces; procedure, shortened: as §1
[10] = tested on: Mycobacterium avium subsp. paratuberculosis; assay: Antituberculosis activity against Mycobacterium paratuberculosis UCF-8 isolated from Crohn's disease patient assessed as minimum drug level required for killing after 56 days by MGIT 960 susceptibility test; assay type: functional; procedure, shortened: as §1
Mycobacterium avium [11] = assay: Antituberculosis activity against Mycobacterium avium JTC48627 isolated from bison fecal sample assessed as minimum drug level required for killing within 15 days by MGIT 960 susceptibility test; assay type: functional, Feces
[12] = tested on: Mycolicibacterium smegmatis; assay: Antituberculosis activity against Mycobacterium smegmatis ATCC 14468 assessed as minimum drug level required for inhibition by MGIT 960 susceptibility test; assay type: functional
Procedure, shortened: (§2)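 MGIT ParaTB tubes were supplemented with egg yolk and inoculated in duplicate with 10^5 to 10^6 CFU from single-cell suspensions. Thiopurines were dissolved in 0.05 M NaOH in 10 mM PBS and tested at final 0.5 to 64.0 μg/ml, with 128.0 μg/ml added for some strains. Tubes ran at 37°C in the MGIT 960. The value is the lowest concentration giving a time-to-detection longer than a drug-free 1:100 inoculum control.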

Mycobacterium avium [13] = assay: Antituberculosis activity against Mycobacterium avium WSLH1544 isolated from water assessed as minimum drug level required for killing within 15 days by MGIT 960 susceptibility test; assay type: functional
[14] = tested on: Mycobacterium avium subsp. paratuberculosis; assay: Antituberculosis activity against Mycobacterium paratuberculosis B244 isolated from bovine assessed as minimum drug level required for inhibition by MGIT 960 susceptibility test; assay type: functional; procedure, shortened: as §1
[15] = tested on: Mycobacterium avium subsp. paratuberculosis; assay: Antituberculosis activity against Mycobacterium paratuberculosis B213 isolated from bovine assessed as minimum drug level required for killing after 56 days by MGIT 960 susceptibility test; assay type: functional; procedure, shortened: as §1
[16] = tested on: Mycobacterium avium subsp. paratuberculosis; assay: Antituberculosis activity against Mycobacterium paratuberculosis UCF-7 isolated from Crohn's disease patient assessed as colony counts at 2 ug after 12 days by MGIT 960 susceptibility test; assay type: functional
[17] = tested on: Mycobacterium avium subsp. paratuberculosis; assay: Antituberculosis activity against Mycobacterium paratuberculosis UCF-8 isolated from Crohn's disease patient assessed as minimum drug level required for inhibition by MGIT 960 susceptibility test; assay type: functional; procedure, shortened: as §1
Mycolicibacterium phlei = assay: Antituberculosis activity against Mycobacterium phlei ATCC 11758 assessed as minimum drug level required for inhibition by MGIT 960 susceptibility test; assay type: functional; procedure, shortened: as §2
[18] = tested on: Mycobacterium avium subsp. paratuberculosis; assay: Antituberculosis activity against Mycobacterium paratuberculosis ATCC 19698 isolated from bovine assessed as lowest drug level producing inhibition at 10^6 CFU of inoculum by MGIT 960 susceptibility test; assay type: functional
Procedure, shortened: (§3)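 M. paratuberculosis ATCC 19698 at 10^6 CFU per MGIT ParaTB tube in duplicate, drugs at final 1.0–64.0 μg/ml, 37°C in MGIT 960. Inhibition is the lowest concentration whose time to detection exceeds the 1:100 diluted-inoculum solvent control. No detectable growth means the tube never signals positive through 56 days.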

Mycobacterium avium [19] = assay: Antituberculosis activity against Mycobacterium avium 104 isolated from AIDS patient assessed as minimum drug level required for inhibition by MGIT 960 susceptibility test; assay type: functional; procedure, shortened: as §1
[20] = tested on: Mycobacterium avium subsp. paratuberculosis; assay: Antituberculosis activity against Mycobacterium paratuberculosis UCF-7 isolated from Crohn's disease patient assessed as minimum drug level required for killing after 56 days by MGIT 960 susceptibility test; assay type: functional; procedure, shortened: as §1
[21] = tested on: Mycobacterium avium subsp. paratuberculosis; assay: Antituberculosis activity against Mycobacterium paratuberculosis B213 isolated from bovine assessed as minimum drug level required for inhibition by MGIT 960 susceptibility test; assay type: functional; procedure, shortened: as §1
Enterococcus faecalis [22] = assay: Antituberculosis activity against Enterococcus faecalis ATCC 29212 isolated from human urine assessed as minimum drug level required for inhibition by MGIT 960 susceptibility test; assay type: functional
[23] = tested on: Mycobacterium avium subsp. paratuberculosis; assay: Antituberculosis activity against Mycobacterium paratuberculosis B238 isolated from bovine assessed as minimum drug level required for killing after 56 days by MGIT 960 susceptibility test; assay type: functional; procedure, shortened: as §1
[24] = tested on: Mycobacterium avium subsp. paratuberculosis; assay: Antituberculosis activity against Mycobacterium paratuberculosis UCF-4 isolated from Crohn's disease patient assessed as minimum drug level required for inhibition by MGIT 960 susceptibility test; assay type: functional; procedure, shortened: as §1
Mycobacterium avium [25] = assay: Antituberculosis activity against Mycobacterium avium ATCC 35712 isolated from chicken assessed as minimum drug level required for inhibition by MGIT 960 susceptibility test; assay type: functional; procedure, shortened: as §1
[26] = tested on: Mycobacterium avium subsp. paratuberculosis; assay: Antituberculosis activity against Mycobacterium paratuberculosis B236 isolated from bovine assessed as minimum drug level required for inhibition by MGIT 960 susceptibility test; assay type: functional; procedure, shortened: as §1
Mycobacterium avium [27] = assay: Antituberculosis activity against Mycobacterium avium JTC981 isolated from bongo fecal sample assessed as minimum drug level required for killing within 15 days by MGIT 960 susceptibility test; assay type: functional, Feces
Mycobacterium avium [28] = assay: Antituberculosis activity against Mycobacterium avium 104 isolated from AIDS patient assessed as minimum drug level required for killing within 15 days by MGIT 960 susceptibility test; assay type: functional
[29] = tested on: Mycobacterium avium subsp. paratuberculosis; assay: Antituberculosis activity against Mycobacterium paratuberculosis ATCC 19698 isolated from bovine assessed as minimum drug level resulting in no detectable growth at 10^6 CFU of inoculum after 56 days by MGIT 960 susceptibility test; assay type: functional; procedure, shortened: as §3
[30] = tested on: Mycobacterium avium subsp. paratuberculosis; assay: Antituberculosis activity against Mycobacterium paratuberculosis UCF-5 isolated from Crohn's disease patient assessed as minimum drug level required for inhibition by MGIT 960 susceptibility test; assay type: functional; procedure, shortened: as §1
Enterococcus faecalis [31] = assay: Antituberculosis activity against Enterococcus faecalis ATCC 29212 isolated from human urine assessed as minimum drug level required for killing after 56 days by MGIT 960 susceptibility test; assay type: functional
[32] = tested on: Mycolicibacterium smegmatis; assay: Antituberculosis activity against Mycobacterium smegmatis ATCC 14468 assessed as minimum drug level required for killing after 56 days by MGIT 960 susceptibility test; assay type: functional; procedure, shortened: as §1

Sc1ncnc2nc[nH]c12 [MERCAPTOPURINE ANHYDROUS]
Activity (Mycobacterium avium [1]): 32 µg/mL
Activity [2]: 4 µg/mL
Activity [3]: >32 µg/mL
Activity (Mycobacterium avium [4]): >64 µg/mL
Activity (Mycobacterium avium [5]): >64 µg/mL
Activity (Mycobacterium avium [6]): >64 µg/mL
Activity [7]: 32 µg/mL
Activity [8]: >32 µg/mL
Activity (Mycobacterium avium [9]): >64 µg/mL
Activity [10]: 16 µg/mL
Activity (Mycobacterium avium [11]): >64 µg/mL
Activity [12]: >128 µg/mL
Activity (Mycobacterium avium [13]): >64 µg/mL
Activity [14]: 4 µg/mL
Activity [15]: >32 µg/mL
log10CFU/ml [16]: 3.87
Activity [17]: <1 µg/mL
Activity (Mycolicibacterium phlei): 1 µg/mL
Activity [18]: 1 µg/mL
Activity (Mycobacterium avium [19]): >64 µg/mL
Activity [20]: 8 µg/mL
Activity [21]: 4 µg/mL
Activity (Enterococcus faecalis [22]): >128 µg/mL
Activity [23]: >32 µg/mL
Activity [24]: 2 µg/mL
Activity (Mycobacterium avium [25]): >64 µg/mL
Activity [26]: 4 µg/mL
Activity (Mycobacterium avium [27]): >64 µg/mL
Activity (Mycobacterium avium [28]): >64 µg/mL
Activity [29]: 32 µg/mL
Activity [30]: 1 µg/mL
Activity (Enterococcus faecalis [31]): >128 µg/mL
Activity [32]: >128 µg/mL
